High-throughput results: PubChem, The Scripps Research Institute Molecular Screening Center
NPY-Y2 antag – NPY-Y2 receptor antagonists, primary screen, cell-based; Neuropeptide Y receptor type 2 (Homo sapiens), P49146; NPY-Y2 expressing cells, antagonist mode; hit rate 0.99% among 140,000; inhibition, % at 2.7 µM; AID 793, 2007; in the data active = inhibition above about 17%
Target sequence (P49146 whole entry, looked up): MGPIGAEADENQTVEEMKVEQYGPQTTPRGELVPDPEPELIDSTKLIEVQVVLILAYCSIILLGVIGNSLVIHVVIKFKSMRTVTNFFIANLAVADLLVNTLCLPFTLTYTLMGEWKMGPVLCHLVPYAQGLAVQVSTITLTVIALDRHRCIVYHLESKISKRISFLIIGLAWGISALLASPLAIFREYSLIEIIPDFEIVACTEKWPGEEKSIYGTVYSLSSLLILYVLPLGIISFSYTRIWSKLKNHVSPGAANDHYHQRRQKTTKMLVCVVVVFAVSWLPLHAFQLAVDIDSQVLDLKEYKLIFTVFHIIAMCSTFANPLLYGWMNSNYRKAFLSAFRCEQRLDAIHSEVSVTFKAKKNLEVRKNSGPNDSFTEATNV
NPY2 pot ag – NPY-Y2 potentiators or agonists, primary screen, cell-based | Neuropeptide Y receptor type 2 (Homo sapiens), P49146 | cells expressing NPY-Y2, potentiator/agonist read-out | activation, % at 3.6 µM | hit rate 0.45% among 220,000 | AID 1359, 2008; in the data active = activation above about 27%;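 note: cells stimulated with NPY near EC25 plus isoproterenol at EC100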
NPY-Y1 antag – NPY-Y1 receptor antagonists, primary screen, cell-based. Neuropeptide Y receptor type 1 (Homo sapiens), P25929. hit rate 1% among 200,000. AID 1040, 2008. inhibition, % at 3.6 µM. HEK293-CNG Y1 cells, membrane potential fluorescence; NPY at EC95, then isoproterenol;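 active = inhibition above the campaign mean inhibition of all tested compounds plus 3 SD, cut at about 20% in these data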
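Material: HEK293 Y1/CNG channel cell line | Also added: NPY (25 nM), isoproterenol (1 µM), Ro 20-1724 (25 µM) | Compound: One concentration, 3.6 µM, in 0.4% DMSO | Schedule: 3 h dye uptake, 1 h room-temperature compound, 45 min post-isoproterenol | Signal: Membrane-potential fluorescent dye readout | Read-out: % inhibition of NPY effect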
NPY-Y1 PAM-ag – NPY-Y1 receptor potentiators or agonists, primary screen, cell-based | hit rate 0.37% among 220,000 | NPY-Y1 expressing cells, potentiator/agonist activation | activation, % at 3.6 µM | Neuropeptide Y receptor type 1 (Homo sapiens), P25929; in the data active = activation above about 33%, passing the limit was not always enough;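 note: cells stimulated with NPY at EC10 then isoproterenol at EC100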
NPY-Y1 confirm – NPY-Y1 potentiators or agonists, confirmation, cell-based | cell-based NPY-Y1 potentiator/agonist assay | AID 1546, 2009 | hit rate 20% among 280 | shares compounds with NPY-Y1 PAM-ag | activation, % at 3.6 µM; in the data active = activation above about 45%;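 note: cells challenged with NPY at its EC10 plus isoproterenol stimulus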
NPY-Y2 counter – NPY-Y2 potentiators or agonists, counter-screen for NPY-Y1 potentiator project, cell-based, fluorescence. HEK293-CNG cells, membrane-potential fluorescence (FLIPR), 1536-well. activation, % at 3.6 µM. hit rate 20% among 280. shares compounds with NPY-Y1 PAM-ag; in the data active = activation above about 33%
NPY-Y1 ag – NPY-Y1 direct agonists without NPY, confirmation, counter-screen for NPY-Y1 potentiator project, cell-based, fluorescence | shares compounds with NPY-Y1 PAM-ag | HEK293 Y1-CNGC, membrane potential fluorescence, agonist mode | activation, % at 3.6 µM | hit rate 50% among 280 | AID 1697, 2009;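 active = percent activation above the mean of DMSO-only control wells plus 3 SD of those wells, cut at about 18% in these data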;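 note: cells challenged with isoproterenol plus Ro 20-1724 with no NPY in test wells; Y1 agonism lowers isoproterenol-driven cAMP and reduces probe fluorescence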
NPY-Y2 agonist – NPY-Y2 direct agonists without NPY, counter-screen for NPY-Y1 potentiator project, cell-based, fluorescence. HEK293 Y2-CNGC, membrane potential fluorescence, agonist mode. hit rate 67% among 280. shares compounds with NPY-Y1 PAM-ag. activation, % at 3.6 µM. AID 1698, 2009;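 active = activation above the solvent-only control wells' mean plus 3 SD, cut at about 11% in these data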;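 note: agonism lowers cAMP so well fluorescence drops in active wells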
CNGC counter – CNGC cAMP sensor activity inhibitors, counter-screen for NPY-Y1 potentiator/agonist project, cell-based, HEK293-CNG parental, membrane potential fluorescence, Y1 set; shares compounds with NPY-Y1 PAM-ag; isoproterenol cAMP; inhibition, % at 3.6 µM; hit rate 42% among 280; AID 1704, 2009;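 active = inhibition above the mean of stimulated solvent-only control wells plus 3 SD, cut at about 22% in these data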
A number is an active result; 0 = inactive; - = not tested or not shown. Rows were chosen to be rich in hits. Some 1.8% of all compounds tested hit in one or more screens of this group.

SMILES | NPY-Y2 antag | NPY2 pot ag | NPY-Y1 antag | NPY-Y1 PAM-ag | NPY-Y1 confirm | NPY-Y2 counter | NPY-Y1 ag | NPY-Y2 agonist | CNGC counter
CCOC(=O)C1=C(c2ccccc2)NC(=O)NC1c1cc(Br)c(O)c(OC)c1 (centres undefined) | - | 0 | 0 | 42 | 0 | 0 | 0 | 0 | 0
CC(=O)Oc1cc2c3c(c1)/C(=C1/SC(=S)NC1=O)C(=O)N3C(C)(C)C=C2C | - | 0 | - | 51 | 0 | 40 | 37 | 43 | 40
Cc1ccc(S(=O)(=O)N2CCCOC2CNC(=O)C(=O)NC2CCCCC2)cc1 (centres undefined) | - | 0 | 0 | 0 | - | - | - | - | -
COc1cc(Cl)c(S(=O)(=O)NCc2cccnc2)cc1Cl | 0 | 0 | 0 | 0 | - | - | - | - | -
Cc1cc(C)cc(NC(=S)/C(=C(\[O-])c2ccc(Cl)cc2Cl)[n+]2ccccc2)c1 | - | 0 | 0 | 0 | - | - | - | - | -
Cc1ccn2c(Nc3ccccc3C)c(-c3ccncc3)nc2c1 | 0 | 0 | 0 | 41 | 59 | 50 | 36 | 50 | 27
C=CCNC(=O)c1onc(CSc2cccc3ccccc23)c1C(=O)O | 0 | 0 | 0 | 0 | - | - | - | - | -
[O-]/C(=C(\C(=S)Nc1ccc(SC(F)F)cc1)[n+]1ccccc1)c1ccc(Cl)cc1Cl | - | 0 | 0 | 37 | 48 | 0 | 36 | 31 | 47
CCOC(=O)CC(=O)N/N=C/c1c(N)n(C)c(=O)n(C)c1=O | - | 0 | 0 | 0 | - | - | - | - | -
Cc1noc(-c2ccc(C(F)(F)F)cc2)c1NC(=O)Nc1ccc(Cl)cc1 | - | 0 | - | 63 | 53 | 0 | 53 | 25 | 37
COC(=O)C(CC(=O)O)NCc1ccco1 (centres undefined) | - | 0 | - | 0 | - | - | - | - | -
C=CCNCCOc1ccc(C)cc1[N+](=O)[O-] | - | 0 | 0 | 39 | 0 | 0 | 0 | 0 | 0
Cc1ccc(C(C)C)c(OCC(=O)N2CCOCC2)c1 | 0 | 0 | 0 | 0 | - | - | - | - | -
COc1cc(C(=O)OC2CC3CCC2(C)C3(C)C)ccc1OC(C)=O (centres undefined) | - | 0 | 0 | 0 | - | - | - | - | -
O=C1OCCC1Sc1nc(-c2ccccc2)cs1 (centres undefined) | 0 | 0 | 0 | 0 | - | - | - | - | -
COc1ccc(CCn2c(C)cc(C(=O)CSc3nnnn3-c3ccccc3)c2C)cc1 | 0 | 0 | 0 | 65 | 0 | 0 | 0 | 0 | 0
Cc1ccc(C23CC4CC(CC(CN)(C4)C2)C3)cc1 | - | 0 | 0 | 35 | 0 | 0 | 21 | 31 | 31
COC(=O)CC1(C(=O)OC)Oc2ccc(Br)cc2C(=O)N1c1cc(Cl)c(Cl)cc1Cl (centres undefined) | - | 0 | - | 49 | 0 | 0 | 0 | 0 | 0
Cc1ccc(NC(=O)CSc2nc3ccccc3c(=O)n2CCCC(=O)NCCCN2CCOCC2)cc1C | - | 0 | 0 | 0 | - | - | - | - | -
COc1cccc(/C=N/Nc2snc(SC)c2C#N)c1O | 0 | 0 | 0 | 50 | 0 | 0 | 0 | 18 | 0
O=C(COc1ccc(Cl)cc1)Nc1ccc(Cc2ccncc2)cc1 | 0 | 0 | 0 | 62 | 0 | 0 | 0 | 0 | 0
COc1cc(/C=N/NC(=O)C(=O)NCc2ccco2)cc(Br)c1O | - | 0 | - | 0 | - | - | - | - | -
Cc1ccc(O)c(C(=O)c2cnc3c(c2)c(-c2ccc(F)cc2)c(C#N)c(=O)n3C)c1 | - | 0 | 0 | 42 | 61 | 55 | 49 | 54 | 34
